Assays:
[1] = test system: B cells from healthy donors; test: Toxicity toward B cells from healthy donors; format: cell-based, human; conditions: n=3
[2] = test system: T cells from healthy donors; test: Toxicity toward T cells from healthy donors; format: cell-based, human; conditions: n=3
Human serum protein = Human serum protein binding; format: in vitro ADME; conditions: 22 h incubation with the serum, mean ± SD, triplicate
primary CLL cells [3] = test: Mitochondrial outer membrane permeabilization; format: cell-based, human; conditions: read-out: IC50 for MOMP induction; 24 h, DiOC6(3) staining; mean ± SD in 15 CLL samples
FBS protein = FBS protein binding; format: in vitro ADME, bovine; conditions: 22 h incubation with the serum; mean ± SD, triplicate
[4] = human serum and fetal bovine serum; cited from earlier work
Bcl-XL = test: Immunoblot of Bcl-XL protein level in CLL cells; format: cell-based, human
Procedure, shortened: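 Primary CLL cells from patients (informed consent) exposed to test compound, then immunoblotted for Bcl-XL alongside Mcl-1, Bcl-2 and PARP. Cleaved PARP served as the apoptosis marker. Three CLL patient samples were run, and one representative blot is shown.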

Bcl-2 = test: Immunoblot of Bcl-2 protein level in CLL cells; format: cell-based, human; conditions: 24 h
Mcl-1 = test: Immunoblot of Mcl-1 protein level in CLL cells; format: cell-based, human; conditions: 24 h
primary CLL cells [5] = test: Induction of apoptosis / cell death in primary CLL cells; format: cell-based, human
primary CLL cells [6] = test: Protein synthesis by [3H]leucine incorporation in primary CLL cells; format: cell-based, human; conditions: primary CLL samples, 4 h after exposure
FBS protein binding = format: in vitro ADME, bovine; conditions: bovine
[7] = Human serum protein binding; format: in vitro ADME; conditions: human

In the case of `CC(/C=C/C(C)=C/[C@@H]1Cc2nc(cs2)CC[C@@H](N)CC(=O)O[C@@H](C)C/C(C)=C/C=C\C(=O)O1)=C\CN(C)C` [Compound 3, des-methyl PatA], the “toxicity to normal B cells compared with CLL cells / PatA” value [1] is reported as “significantly lower toxicity”, the “toxicity to normal T cells compared with CLL cells / PatA” value [2] is reported as “significantly lower toxicity” and the “Human serum protein binding (%) Fraction Bound” value (Human serum protein) is reported as 86.7 ± 4.7%. For the same compound, the “Human serum protein binding (%) Recovery” value (Human serum protein) was 54.0 ± 2.6%.

For `CC(/C=C/C(C)=C/[C@@H]1Cc2nc(cs2)CCCCC(=O)O[C@@H](C)C/C(C)=C/C=C\C(=O)O1)=C\CN(C)C` [DMDA PatA (2), des-methyl, des-amino PatA], the IC50 (primary CLL cells [3]) was 4920 ± 1400 nM, the “FBS protein binding (%) Fraction Bound” value (FBS protein) was 99.1 ± 0.1% and the “FBS protein binding (%) Recovery” value (FBS protein) was 78.3 ± 2.7%. The “stability in human serum compared with fetal bovine serum” value [4] was “similar”, the “effect on Bcl-XL expression” value (Bcl-XL) was “without affecting the expression” and the “effect on Bcl-2 expression” value (Bcl-2) was “without affecting the expression”. The “effect on Mcl-1 protein level” value (Mcl-1) was “reduced levels”, the “Human serum protein binding (%) Fraction Bound” value (Human serum protein) was 99.6 ± 0.1% and the “Human serum protein binding (%) Recovery” value (Human serum protein) was 38.1 ± 7.5%. For the same compound, the “Human serum protein binding (%) Fraction Bound” value (Human serum protein; listed as DMDAPatA) was 99.7%, the “Human serum protein binding (%) Recovery” value (Human serum protein; listed as DMDAPatA) was 31.4% and the “times less potent than PatA” value (primary CLL cells [5]; CLL cells in media with 10% autologous patient plasma) was “about 30 times”. For the same compound, the IC50 (primary CLL cells [5]; read-out: IC50 in one sample with 19% del11q, single CLL sample with 19% del11q) was 4.32 µM and the “inhibition of protein synthesis ([3H]leucine incorporation)” value (primary CLL cells [6]) was “inhibited protein synthesis”.

In the case of `CC(/C=C/C(C)=C/[C@@H]1Cc2nc(cs2)[C@@H](C)C[C@@H](N)CC(=O)O[C@@H](C)C/C(C)=C/C=C\C(=O)O1)=C\CN(C)C` [PatA (1), Pateamine A, reference compound], the recovery at 22 h (FBS protein binding; FBS protein binding (%) Recovery, 22 h incubation with the serum, mean ± SD, triplicate) is reported as 86.2%, the fraction unbound at 22 h (FBS protein binding; serum) is reported as 0.013 and the “FBS protein binding (%) Recovery” value (FBS protein) is reported as 86.3 ± 4.3%. The recovery at 22 h [7] was 80.4 ± 12.8%, the fraction unbound at 22 h ([7]; serum) was 0.026 and the IC50 (primary CLL cells [5]; Homo sapiens, CLL cell, 24 h, read-out: IC50, μM 10% FBS) was 0.13 ± 0.08 µM. It also gave an IC50 (primary CLL cells [5]; Homo sapiens, CLL cell, 24 h, read-out: IC50, μM 10% Plasma) of 0.12 ± 0.09 µM.
